Experimental data taken from ChEMBL document CHEMBL5678806, “NMS-P937, an orally available, specific small-molecule polo-like kinase 1 inhibitor with antitumor activity in solid and hematologic malignancies” (Mol Cancer Ther, 2012).
Calls of active or inactive are those of the source. The rule behind the calls is not given here.

Tests used:
[1] = system: SW48; test: Antiproliferative activity against human SW48 cells assessed as inhibition of cell growth incubated for 72 hrs by cell-titer glo assay; type: functional, cell-based; details: SW48, 72 h
[2] = system: A-431; test: Antiproliferative activity against human A-431 cells assessed as inhibition of cell growth incubated for 72 hrs by cell-titer glo assay; type: functional, cell-based; details: A-431, 72 h
Procedure, shortened: (§1)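 Cells seeded 10,000–30,000/cm² (adherent) or 100,000/mL (suspension) in medium with 10% fetal calf serum; after 24 h treated in duplicate with serial dilutions for 72 h. Viable cells read by CellTiter-Glo luminescence; IC50 from sigmoidal fit; at least two independent experiments.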

[3] = system: A2780; test: Antitumor activity against human A2780 cells xenografted in nu/nu mouse assessed as tumor growth inhibition at 60 mg/kg, po administered for 10 days; details: time 10.0 day
[4] = target: Insulin receptor-related protein (Homo sapiens) (UniProt P14616); test: Inhibition of N-terminal 6His-tagged recombinant human IRR (944 to 1266 residues) expressed in baculovirus infected Sf21 cells assessed as residual activity at 0.1 uM relative to control
[5] = target: Serine/threonine-protein kinase Nek3 (Homo sapiens) (UniProt P51956); test: Inhibition of N-terminal 6His-tagged recombinant full length human NEK3 expressed in baculovirus infected Sf21 cells assessed as residual activity at 0.1 uM relative to control
[6] = Half-life in Sprague-Dawley rat at 10 mg/kg, iv by LC-MS analysis; type: ADME, organism-based; details: in vivo
[7] = target: Proto-oncogene tyrosine-protein kinase Src (Homo sapiens) (UniProt P12931); test: Inhibition of N-Terminal His6-tagged recombinant full-length human c-SRC expressed in Sf21 cells assessed as residual activity at 0.1 uM relative to control
[8] = system: Angiopoietin-1 receptor (Homo sapiens), Q02763 [R849W]; test: Inhibition of N-terminal His6-tagged recombinant human Tie2 (771 to end residues) R849W mutant expressed in baculovirus infected Sf21 cells assessed as residual activity at 0.1 uM relative to control
[9] = target: Macrophage-stimulating protein receptor (Homo sapiens) (UniProt Q04912); test: Inhibition of N-terminal GST-tagged recombinant human Ron (983 to end residues) expressed in baculovirus infected Sf21 cells assessed as residual activity at 1 uM relative to control
[10] = Antitumor activity against human Acute myeloid leukemic cell xenografted in nu/nu mouse assessed as increase in median survival time at 120 mg/kg, po administered for 2 days and measured after 10 days (reference value: 34 days); type: functional, Leukemia cell; details: time 2 day
[11] = target: Homeodomain-interacting protein kinase 2 (Homo sapiens) (UniProt Q9H2X6); test: Inhibition of N-terminal His6-tagged recombinant human HIPK2 (165 to 564 residues) expressed in baculovirus infected Sf21 cells assessed as residual activity at 0.1 uM relative to control
[12] = target: Tyrosine-protein kinase Lyn (Homo sapiens, UniProt P07948); test: Inhibition of LYN (unknown origin) in presence of [gamma-33P]ATP
[13] = system: A2780; test: Induction of cell cycle arrest in human A2780 cells assessed as accumulation of cells in G2/M phase by measuring CDK1 phosphorylation on Tyr15 incubated for 24 hrs by Western blotting analysis; type: functional, cell-based; details: dose 0.02-0.2 µmol/L
Procedure, shortened: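 A2780 ovarian carcinoma cells treated 24 h with a range of concentrations, with DMSO and nocodazole controls. 20 µg protein extract separated by SDS-PAGE and immunoblotted with chemiluminescent detection. Probed for total and phospho-Thr210 PLK1, phospho-Ser10 histone H3, phospho-Thr199 NPM and phospho-Tyr15 CDK1. Total NPM, tubulin and total CDK1 served as loading controls.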

[14] = target: Insulin-like growth factor 1 receptor (Homo sapiens) (UniProt P08069); test: Inhibition of N-terminal 6His-tagged recombinant human IGF-1R (959 to end residues) expressed in baculovirus infected Sf21 cells assessed as residual activity at 1 uM relative to control
[15] = system: HEL; test: Antiproliferative activity against human HEL cells assessed as inhibition of cell growth incubated for 72 hrs by cell-titer glo assay; type: functional, cell-based
Procedure, shortened: (§2)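 Cells seeded at 10,000–30,000/cm² (adherent) or 100,000/mL (nonadherent) in medium with 10% fetal calf serum; after 24 h, treated in duplicate with serial dilutions for 72 h. Viable cell number read by CellTiter-Glo luminescence; IC50 from sigmoidal fit; at least two independent experiments.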

[16] = Antiproliferative activity against human LUDLU-1 cells assessed as inhibition of cell growth incubated for 72 hrs by cell-titer glo assay; type: functional, cell-based; details: LUDLU-1, 72 h; procedure, shortened: as §2
[17] = system: MDA-MB-435S; test: Antiproliferative activity against human MDA-MB-435S cells assessed as inhibition of cell growth incubated for 72 hrs by cell-titer glo assay; type: functional, cell-based; procedure, shortened: as §2
[18] = Tmax in Beagle dog at 5 mg/kg, po by LC-MS analysis; type: ADME, organism-based, Canis lupus familiaris; details: in vivo
[19] = system: HT-1080; test: Antiproliferative activity against human HT-1080 cells assessed as inhibition of cell growth incubated for 72 hrs by cell-titer glo assay; type: functional, cell-based; details: HT-1080, 72 h; procedure, shortened: as §2
[20] = target: Tyrosine-protein kinase ZAP-70 (Homo sapiens) (UniProt P43403); test: Inhibition of C-terminal His6 tagged recombinant human full length ZAP-70 expressed in Sf21 cells assessed as residual activity at 0.1 uM relative to control
[21] = target: Serine/threonine-protein kinase PAK 3 (Homo sapiens) (UniProt O75914); test: Inhibition of C-terminal 6His-tagged recombinant human full-length PAK3 expressed in baculovirus infected Sf21 cells assessed as residual activity at 1 uM relative to control
[22] = system: NCI-H889; test: Antiproliferative activity against human NCI-H889 cells assessed as inhibition of cell growth incubated for 72 hrs by cell-titer glo assay; type: functional, cell-based; details: NCI-H889, 72 h
Procedure, shortened: (§3)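 Cells from ATCC or ECACC, kept in supplier-recommended medium with 1% penicillin-streptomycin at 37°C, 5% CO₂. Seeded at 10,000–30,000/cm² (adherent) or 100,000/mL (nonadherent) in medium with 10% fetal calf serum. Dosed after 24 h in duplicate with serial dilutions. Viable cells read by CellTiter-Glo 72 h later. IC50 from sigmoidal fit. At least two independent experiments.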

[23] = Antiproliferative activity against human A2780 ADR cells assessed as inhibition of cell growth incubated for 72 hrs by cell-titer glo assay; type: functional, cell-based; procedure, shortened: as §1
[24] = target: Eukaryotic elongation factor 2 kinase (Homo sapiens, UniProt O00418); test: Inhibition of EEF2K (unknown origin) in presence of [gamma-33P]ATP
[25] = target: Dual specificity mitogen-activated protein kinase kinase 7 (Homo sapiens) (UniProt O14733); test: Inhibition of N-terminal GST-tagged recombinant human MKK7beta (2 to end residues) expressed in E. coli assessed as residual activity at 1 uM relative to control
[26] = system: SF-268; test: Antiproliferative activity against human SF-268 cells assessed as inhibition of cell growth incubated for 72 hrs by cell-titer glo assay; type: functional, cell-based; details: SF-268, 72 h; procedure, shortened: as §3
[27] = Tmax in Sprague-Dawley rat at 10 mg/kg, po by LC-MS analysis; type: ADME, organism-based; details: in vivo

Sequence of Eukaryotic elongation factor 2 kinase (O00418 whole entry): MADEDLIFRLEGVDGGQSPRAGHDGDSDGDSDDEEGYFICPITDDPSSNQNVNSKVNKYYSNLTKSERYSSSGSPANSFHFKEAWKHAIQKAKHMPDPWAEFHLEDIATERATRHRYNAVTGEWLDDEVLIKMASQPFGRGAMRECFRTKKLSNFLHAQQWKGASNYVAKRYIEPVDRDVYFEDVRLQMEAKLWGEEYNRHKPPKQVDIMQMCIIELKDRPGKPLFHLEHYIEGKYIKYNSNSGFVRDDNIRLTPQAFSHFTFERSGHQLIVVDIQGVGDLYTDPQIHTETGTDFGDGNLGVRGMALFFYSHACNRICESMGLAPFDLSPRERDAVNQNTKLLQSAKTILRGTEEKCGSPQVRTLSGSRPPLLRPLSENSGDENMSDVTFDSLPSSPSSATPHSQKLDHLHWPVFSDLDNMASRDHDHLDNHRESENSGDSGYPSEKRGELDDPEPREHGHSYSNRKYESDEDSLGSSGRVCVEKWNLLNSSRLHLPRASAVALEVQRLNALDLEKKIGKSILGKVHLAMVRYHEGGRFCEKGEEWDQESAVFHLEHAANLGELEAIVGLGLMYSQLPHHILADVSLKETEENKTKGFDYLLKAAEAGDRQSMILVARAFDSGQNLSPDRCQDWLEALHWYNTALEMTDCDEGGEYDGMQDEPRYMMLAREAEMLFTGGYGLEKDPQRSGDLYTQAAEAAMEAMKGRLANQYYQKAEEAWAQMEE
Sequence of Insulin receptor-related protein (Homo sapiens) (P14616 27-742 limits assumed): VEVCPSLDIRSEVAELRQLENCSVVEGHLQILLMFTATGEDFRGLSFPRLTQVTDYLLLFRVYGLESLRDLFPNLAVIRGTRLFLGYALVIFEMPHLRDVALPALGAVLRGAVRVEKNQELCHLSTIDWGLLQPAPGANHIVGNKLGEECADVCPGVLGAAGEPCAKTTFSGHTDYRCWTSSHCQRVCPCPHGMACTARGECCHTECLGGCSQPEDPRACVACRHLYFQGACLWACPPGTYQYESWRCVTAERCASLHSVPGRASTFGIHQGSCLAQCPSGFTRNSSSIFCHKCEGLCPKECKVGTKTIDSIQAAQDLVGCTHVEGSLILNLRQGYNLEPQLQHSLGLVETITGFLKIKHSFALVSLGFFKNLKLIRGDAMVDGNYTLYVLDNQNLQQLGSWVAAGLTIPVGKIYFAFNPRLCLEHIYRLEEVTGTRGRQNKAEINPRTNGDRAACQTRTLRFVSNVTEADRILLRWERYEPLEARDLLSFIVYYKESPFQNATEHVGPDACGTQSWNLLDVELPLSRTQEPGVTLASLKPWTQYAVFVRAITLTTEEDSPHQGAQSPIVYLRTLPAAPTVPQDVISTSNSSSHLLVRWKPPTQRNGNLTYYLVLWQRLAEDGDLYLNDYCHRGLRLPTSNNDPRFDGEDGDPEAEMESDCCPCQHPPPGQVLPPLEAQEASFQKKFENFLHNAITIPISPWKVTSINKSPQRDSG
Sequence of Insulin receptor-related protein (Homo sapiens) (P14616 747-1297 limits assumed): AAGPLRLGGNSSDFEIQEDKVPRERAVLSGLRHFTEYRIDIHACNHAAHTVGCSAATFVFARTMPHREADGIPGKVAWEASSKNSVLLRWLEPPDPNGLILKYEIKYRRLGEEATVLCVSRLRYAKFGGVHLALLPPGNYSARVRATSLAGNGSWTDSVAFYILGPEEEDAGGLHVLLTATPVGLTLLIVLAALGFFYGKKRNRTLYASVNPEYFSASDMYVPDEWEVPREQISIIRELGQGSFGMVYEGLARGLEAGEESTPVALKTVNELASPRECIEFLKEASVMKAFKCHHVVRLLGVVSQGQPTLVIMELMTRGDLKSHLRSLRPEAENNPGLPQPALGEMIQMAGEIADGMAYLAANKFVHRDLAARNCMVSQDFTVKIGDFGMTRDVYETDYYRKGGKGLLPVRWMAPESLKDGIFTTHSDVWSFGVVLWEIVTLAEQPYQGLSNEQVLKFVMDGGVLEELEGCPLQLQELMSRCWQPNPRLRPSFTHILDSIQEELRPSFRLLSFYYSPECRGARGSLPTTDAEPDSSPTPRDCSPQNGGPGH
Sequence of Dual specificity mitogen-activated protein kinase kinase 7 (Homo sapiens) (O14733 whole entry): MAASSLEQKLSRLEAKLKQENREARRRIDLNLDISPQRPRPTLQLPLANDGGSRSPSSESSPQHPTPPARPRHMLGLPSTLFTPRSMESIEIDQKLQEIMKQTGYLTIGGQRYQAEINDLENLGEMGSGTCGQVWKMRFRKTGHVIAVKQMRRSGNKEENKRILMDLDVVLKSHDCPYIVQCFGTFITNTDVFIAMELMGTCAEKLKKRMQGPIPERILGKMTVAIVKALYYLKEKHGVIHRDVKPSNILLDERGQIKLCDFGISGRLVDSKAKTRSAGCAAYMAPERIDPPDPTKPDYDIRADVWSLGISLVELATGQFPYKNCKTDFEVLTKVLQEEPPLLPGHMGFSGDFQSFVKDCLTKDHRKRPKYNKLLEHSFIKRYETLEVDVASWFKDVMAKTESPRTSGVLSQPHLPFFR
Sequence of Insulin-like growth factor 1 receptor (Homo sapiens) (P08069 31-736 limits assumed): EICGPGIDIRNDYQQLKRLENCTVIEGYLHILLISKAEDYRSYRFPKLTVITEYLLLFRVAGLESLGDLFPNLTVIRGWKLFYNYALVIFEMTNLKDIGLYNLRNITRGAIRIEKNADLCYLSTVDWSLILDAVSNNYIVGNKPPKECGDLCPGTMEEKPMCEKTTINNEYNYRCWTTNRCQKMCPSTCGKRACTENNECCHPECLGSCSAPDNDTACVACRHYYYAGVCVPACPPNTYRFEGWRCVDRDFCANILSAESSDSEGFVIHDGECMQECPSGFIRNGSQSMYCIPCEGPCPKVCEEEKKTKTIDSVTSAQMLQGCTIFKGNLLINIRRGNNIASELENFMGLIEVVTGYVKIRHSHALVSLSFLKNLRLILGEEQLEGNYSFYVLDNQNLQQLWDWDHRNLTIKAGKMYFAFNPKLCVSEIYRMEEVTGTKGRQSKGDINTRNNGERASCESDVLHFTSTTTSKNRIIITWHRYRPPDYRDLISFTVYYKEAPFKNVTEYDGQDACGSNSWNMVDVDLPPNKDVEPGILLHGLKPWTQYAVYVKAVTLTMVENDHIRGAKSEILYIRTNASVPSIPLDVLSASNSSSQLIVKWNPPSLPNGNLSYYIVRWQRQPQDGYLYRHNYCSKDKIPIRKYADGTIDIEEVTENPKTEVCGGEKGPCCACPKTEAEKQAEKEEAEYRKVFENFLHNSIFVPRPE
Sequence of Insulin-like growth factor 1 receptor (Homo sapiens) (P08069 741-1367 limits assumed): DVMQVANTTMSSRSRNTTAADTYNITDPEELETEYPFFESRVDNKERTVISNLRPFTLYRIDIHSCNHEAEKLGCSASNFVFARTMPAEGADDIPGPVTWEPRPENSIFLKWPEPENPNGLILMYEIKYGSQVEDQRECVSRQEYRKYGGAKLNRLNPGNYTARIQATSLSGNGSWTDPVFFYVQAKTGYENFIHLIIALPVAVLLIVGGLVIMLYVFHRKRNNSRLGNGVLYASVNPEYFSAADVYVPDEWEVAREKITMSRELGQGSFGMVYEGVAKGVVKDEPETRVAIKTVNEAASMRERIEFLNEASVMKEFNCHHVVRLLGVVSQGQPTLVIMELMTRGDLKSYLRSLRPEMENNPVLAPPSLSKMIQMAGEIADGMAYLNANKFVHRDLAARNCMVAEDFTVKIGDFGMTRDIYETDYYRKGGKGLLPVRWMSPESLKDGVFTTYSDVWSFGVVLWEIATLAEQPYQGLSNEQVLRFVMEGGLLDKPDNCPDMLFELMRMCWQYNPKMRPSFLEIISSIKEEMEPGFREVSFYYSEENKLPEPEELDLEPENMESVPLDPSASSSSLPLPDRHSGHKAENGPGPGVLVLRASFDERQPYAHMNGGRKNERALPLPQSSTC
Sequence of Tyrosine-protein kinase Lyn (P07948 whole entry): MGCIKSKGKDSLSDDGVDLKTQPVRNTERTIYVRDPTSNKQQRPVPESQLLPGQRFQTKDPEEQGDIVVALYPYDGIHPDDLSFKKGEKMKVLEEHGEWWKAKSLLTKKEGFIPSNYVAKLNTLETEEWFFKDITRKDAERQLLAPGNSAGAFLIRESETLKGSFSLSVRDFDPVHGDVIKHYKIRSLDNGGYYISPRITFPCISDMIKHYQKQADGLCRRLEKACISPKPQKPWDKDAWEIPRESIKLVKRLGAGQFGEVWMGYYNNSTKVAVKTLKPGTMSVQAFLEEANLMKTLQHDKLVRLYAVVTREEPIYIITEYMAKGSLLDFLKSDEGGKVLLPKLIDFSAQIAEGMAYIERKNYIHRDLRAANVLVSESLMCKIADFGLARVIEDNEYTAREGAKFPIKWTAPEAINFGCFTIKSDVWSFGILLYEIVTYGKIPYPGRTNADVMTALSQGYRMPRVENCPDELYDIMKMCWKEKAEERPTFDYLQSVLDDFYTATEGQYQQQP
Sequence of Tyrosine-protein kinase ZAP-70 (Homo sapiens) (P43403 whole entry): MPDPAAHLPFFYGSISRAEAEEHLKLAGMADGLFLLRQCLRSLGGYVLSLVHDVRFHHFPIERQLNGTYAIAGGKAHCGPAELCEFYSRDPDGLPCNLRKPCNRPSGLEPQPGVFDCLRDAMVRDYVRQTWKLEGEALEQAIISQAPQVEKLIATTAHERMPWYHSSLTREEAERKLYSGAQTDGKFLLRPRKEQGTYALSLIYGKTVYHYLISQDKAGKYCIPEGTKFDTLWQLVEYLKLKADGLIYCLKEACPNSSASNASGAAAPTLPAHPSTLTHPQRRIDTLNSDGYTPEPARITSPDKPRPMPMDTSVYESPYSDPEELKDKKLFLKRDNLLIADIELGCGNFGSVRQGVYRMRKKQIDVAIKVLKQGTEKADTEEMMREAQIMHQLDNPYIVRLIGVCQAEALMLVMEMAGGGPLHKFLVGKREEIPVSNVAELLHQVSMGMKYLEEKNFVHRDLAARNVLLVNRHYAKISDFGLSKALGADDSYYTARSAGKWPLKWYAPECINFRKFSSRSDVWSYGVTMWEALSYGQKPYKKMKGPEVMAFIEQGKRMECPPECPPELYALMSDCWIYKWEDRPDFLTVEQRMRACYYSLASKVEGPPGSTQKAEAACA

In the case of CN1CCN(c2ccc(OC(F)(F)F)c(Nc3ncc4c(n3)-c3c(c(C(N)=O)nn3CCO)CC4)c2)CC1 [ONVANSERTIB], the IC50 [1] is reported as 0.032 µM, the IC50 [2] is reported as 0.059 µM and the TGI [3] is reported as “Active”. It also gave an Activity [4] of 125%, an Activity [5] of 127% and a half-life [6] of 2.7 h. The Activity [7] was 43%, the Activity [8] was 74% and the Activity [9] was 42%. It also gave a Time [10] of 50 days, an Activity [11] of 118% and an IC50 [12] greater than 10 µM. For the same compound, the Activity [13] was “Dose-Dependent Effect”, the Activity [14] was 114% and the IC50 [15] was 0.048 µM. For the same compound, the IC50 [16] was 0.032 µM, the IC50 [17] was 0.023 µM and the Tmax [18] was 1.2 h. The IC50 [19] was 0.059 µM, the Activity [20] was 88% and the Activity [21] was 90%. For the same compound, the IC50 [22] was 0.135 µM, the IC50 [23] was 0.62 µM and the IC50 [24] was greater than 10 µM. For the same compound, the Activity [25] was 80%, the IC50 [26] was 0.09 µM and the Tmax [27] was 3 h.
